Values after ≈ are worked out from the molar mass of the structure shown.
Assays:
[1] = test system: Mycobacterium tuberculosis; test: Antimycobacterial activity against Mycobacterium tuberculosis H37Rv incubated for 5 days under aerobic condition by fluorescence assay; assay type: functional, organism-based; details: 120 h
In short: (§1)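 M. tuberculosis H37Rv grown aerobically; dual read-out assay (OD590 plus fluorescence); MIC and IC50 values reported; run at IDRI under NIAID screening programme.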

Vero = test: Cytotoxicity against African green monkey Vero cells measured after 72 hrs by MTS-PMS assay; assay type: cell-based; details: Chlorocebus sabaeus
In short: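 Cells exposed 72 h; viability read with a non-radioactive cell proliferation assay; IC50 determined.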

[2] = biological target: T1, Enoyl-[acyl-carrier-protein] reductase [NADH] (Mycobacterium tuberculosis) (UniProt P9WGR1); test: Inhibition of Mycobacterium tuberculosis InhA at 5 uM using DDCoA as substrate relative to control
T1 sequence (whole entry): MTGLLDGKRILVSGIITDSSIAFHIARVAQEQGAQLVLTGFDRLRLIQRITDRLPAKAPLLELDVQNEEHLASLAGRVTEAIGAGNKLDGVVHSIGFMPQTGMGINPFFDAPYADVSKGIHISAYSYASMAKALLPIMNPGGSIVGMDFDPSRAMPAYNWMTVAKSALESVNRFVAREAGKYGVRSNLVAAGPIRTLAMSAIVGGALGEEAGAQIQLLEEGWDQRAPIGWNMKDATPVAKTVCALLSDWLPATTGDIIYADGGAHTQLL
In short: (§2)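 InhA enzyme assay run in triplicate with 2-trans-dodecenoyl-CoA as substrate analogue; inhibition followed as NADH oxidation to NAD+ at 340 nm. Compounds screened at 50 μM, selected ones also at 5 μM; IC50 from 4-parameter curve fit; GEQ as reference inhibitor.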

[3] = Selectivity index, ratio of IC50 for African green monkey Vero cells to IC50 for Mycobacterium tuberculosis H37Rv; assay type: toxicity; details: read-out: Ratio IC50
In short: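 Ratio of cytotoxicity IC50 to H37Rv IC50; not calculated where H37Rv IC50 >100.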

[4] = test system: Mycobacterium tuberculosis; test: Antimycobacterial activity against Mycobacterium tuberculosis H37Rv; assay type: functional; in short: as §1
[5] = biological target: T2, Enoyl-[acyl-carrier-protein] reductase [NADH] (Mycobacterium tuberculosis, UniProt P9WGR1); test: Inhibition of Mycobacterium tuberculosis InhA using DDCoA as substrate; in short: as §2
T2 sequence (P9WGR1 whole entry): T1 sequence (whole entry)

| Compound | MIC [1] [µM] | IC50 (Vero) [µM] | inhibition [2] [%] | IC50 [1] [µM] | selectivity ratio [3] | MIC [4] [µM] | IC50 [5] [µM] |
| --- | --- | --- | --- | --- | --- | --- | --- |
| Cn1c2ccccc2c2cc(/C=C3\SC(=S)N(c4nnc(-c5ccccc5Cl)s4)C3=O)ccc21 | > 100 | 239 | – | – | – | – | – |
| COc1cc(N2C(=O)/C(=C/c3ccc4c(c3)c3ccccc3n4C)SC2=S)cc(OC)c1OC | > 100 | 185 | – | – | – | – | – |
| Cn1c2ccccc2c2cc(/C=C3\SC(=S)N(c4nnc(-c5ccc(Cl)cc5)s4)C3=O)ccc21 | > 100 | 245 | – | – | – | – | – |
| COc1ccc(-c2nnc(N3C(=O)/C(=C/c4ccc5c(c4)c4ccccc4n5C)SC3=S)s2)cc1 | > 100 | 258 | – | – | – | – | – |
| Cn1c2ccccc2c2cc(/C=C3\SC(=S)N(c4cc(C(=O)O)cc(C(=O)O)c4)C3=O)ccc21 | > 100 | 210 | 12 | – | – | – | – |
| Cc1cc(=O)oc2cc(N3C(=O)/C(=C/c4ccc5c(c4)c4ccccc4n5C)SC3=S)ccc12 | 20 (≈ 9.65 µg/mL) | 296 | – | 20 | 14.8 | – | – |
| COc1ccc(N2C(=O)/C(=C/c3ccc4c(c3)c3ccccc3n4C)SC2=S)cc1OC | 50 (≈ 23 µg/mL) | 261 | – | 50 | 5.2 | – | – |
| Cn1c2ccccc2c2cc(/C=C3\SC(=S)N(c4ccccc4)C3=O)ccc21 | > 100 | 240 | – | 75 | 3.2 | – | – |
| Cn1c2ccccc2c2cc(/C=C3\SC(=S)N(c4nnc(-c5ccc(Br)cc5)s4)C3=O)ccc21 | > 100 | 165 | – | – | – | – | – |
| Cn1c2ccccc2c2cc(/C=C3\SC(=S)N(c4nnc(-c5cccc(Cl)c5)s4)C3=O)ccc21 | > 100 | 193 | – | – | – | – | – |
| Cn1c2ccccc2c2cc(/C=C3\SC(=S)N(c4ccc(Cl)cc4)C3=O)ccc21 | > 100 | 213 | – | – | – | – | – |
| COc1cccc(N2C(=O)/C(=C/c3ccc4c(c3)c3ccccc3n4C)SC2=S)c1 | > 100 | 235 | – | – | – | – | – |
| Cc1cc(=O)[nH]c2cc(N3C(=O)/C(=C/c4ccc5c(c4)c4ccccc4n5C)SC3=S)ccc12 | > 100 | 277 | – | – | – | – | – |
| Cn1c2ccccc2c2cc(/C=C3\SC(=S)N(c4cccc(C(F)(F)F)c4)C3=O)ccc21 | > 100 | 167 | – | – | – | – | – |
| Cn1c2ccccc2c2cc(/C=C3\SC(=S)N(c4cccc(O)c4)C3=O)ccc21 | > 100 | 289 | 10 | 25 | 11.6 | – | – |
| COC(=O)c1ccc(N2C(=O)/C(=C/c3ccc4c(c3)c3ccccc3n4C)SC2=S)cc1 | > 100 | 222 | – | – | – | – | – |
| O=C(c1ccc2[nH]ccc2c1)N1CCN(C2c3ccccc3-c3ccccc32)CC1 | > 50 | – | – | – | – | – | – |
| COc1ccc(-c2csc(N/N=C/c3ccc4c(c3)c3ccccc3n4C)n2)cc1OC | – | – | – | – | – | 21 (≈ 9.29 µg/mL) | – |
| Cn1c2ccccc2c2cc(/C=C3\SC(=S)N(c4nnc(-c5ccccc5F)s4)C3=O)ccc21 | > 100 | 208 | – | – | – | – | – |
| Cn1c2ccccc2c2cc(/C=C3\SC(=S)N(c4ccc(C(=O)O)cc4)C3=O)ccc21 | > 100 | 263 | 54 | – | – | – | 2.82 |
